From PubChem BioAssay
SUMO1-SIM PPI – modulators of SUMO1 protein-protein interactions, primary screen, biochemical, uHTS | Small ubiquitin-related modifier 1 (Homo sapiens), P63165 | SUMO1 binding to a labelled peptide, TR-FRET, 1 h | inhibition, % at 20 µM | hit rate 0.33% among 360,000; in the data active = inhibition above about 37%
Target sequence (P63165 whole entry, looked up): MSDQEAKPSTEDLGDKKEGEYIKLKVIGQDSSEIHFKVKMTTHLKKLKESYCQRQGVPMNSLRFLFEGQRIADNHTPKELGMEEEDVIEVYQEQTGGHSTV
STEP inh – STEP phosphatase inhibitors, primary screen, biochemical, fluorescence intensity, uHTS. inhibition, % at 20 µM. hit rate 0.25% among 360,000. Tyrosine-protein phosphatase non-receptor type 5 (Homo sapiens), P54829. recombinant STEP, OMFP fluorogenic substrate. AID 588621, 2011;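 active = inhibition at 20 µM, scaled per plate between control wells, above about 37%, limit read from the data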;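 also: 0% = DMSO with enzyme and substrate and 100% = substrate only without enzyme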
Target sequence (P54829 whole entry, looked up): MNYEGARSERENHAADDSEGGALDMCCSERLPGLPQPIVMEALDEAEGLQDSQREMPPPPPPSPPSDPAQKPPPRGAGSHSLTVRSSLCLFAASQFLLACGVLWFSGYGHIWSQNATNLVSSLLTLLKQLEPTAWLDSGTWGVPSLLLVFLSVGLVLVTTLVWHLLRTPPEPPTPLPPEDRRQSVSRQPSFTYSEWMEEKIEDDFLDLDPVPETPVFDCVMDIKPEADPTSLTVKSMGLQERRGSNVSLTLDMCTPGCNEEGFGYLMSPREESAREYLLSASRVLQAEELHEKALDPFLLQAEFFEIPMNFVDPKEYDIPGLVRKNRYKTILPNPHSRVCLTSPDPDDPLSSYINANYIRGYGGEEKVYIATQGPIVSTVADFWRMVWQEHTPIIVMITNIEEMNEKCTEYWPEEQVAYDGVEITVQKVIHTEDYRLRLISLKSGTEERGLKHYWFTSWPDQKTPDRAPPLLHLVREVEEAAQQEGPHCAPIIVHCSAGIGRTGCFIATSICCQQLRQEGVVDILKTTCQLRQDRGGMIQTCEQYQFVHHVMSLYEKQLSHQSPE
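Assay system: isolated STEP enzyme. Buffer or medium: pH 6.0 Bis-Tris with DTT and Tween 20. Also added: fluorogenic phosphatase substrate OMFP at 25 µM final. Dosing: 20 µM, 1% DMSO. Timing: 20 min reaction, room temperature, in the dark. Measured by: fluorescence intensity, excitation 480 nm, emission 540 nm. Evaluation: normalized % inhibition.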
LMPTP block – LMPTP phosphatase inhibitors, primary screen, biochemical, fluorescence intensity, uHTS; Low molecular weight phosphotyrosine protein phosphatase (Homo sapiens), P24666; recombinant LMPTP-A, OMFP fluorogenic substrate; inhibition, % at 20 µM; hit rate 0.22% among 360,000; AID 651560, 2012;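 active = compounds that cut the enzyme signal by at least half of the control window in the single-dose screen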;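 also: plate controls were DMSO wells with enzyme plus substrate for no effect and substrate without enzyme for full effect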
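Assay system: LMPTP-A phosphatase enzyme | Input: 0.625 nM enzyme | Also added: Fluorogenic phosphatase substrate OMFP at 400 µM final | Compound dosing: One test concentration per compound, 20 µM, with 3% DMSO overall | Schedule: 50 min enzyme reaction at room temperature, protected from light | Signal: Fluorescence intensity | Benchmarks: no-enzyme and uninhibited controls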
Scp1 inh – Scp-1 phosphatase inhibitors, primary screen, biochemical, colorimetric, uHTS | Carboxy-terminal domain RNA polymerase II polypeptide A small phosphatase 1 (Homo … | Recombinant Scp1, phosphopeptide, malachite green phosphate absorbance | inhibition, % at 20 µM | hit rate 0.88% among 340,000 | AID 493091, 2011;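 active = inhibition above about 50% at 20 µM, limit read from the data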;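 also: plate controls were DMSO wells with enzyme for no effect and wells lacking enzyme for full effect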
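Incubation: 45 min enzyme reaction at room temperature / System: truncated SCP-1 phosphatase (76-261aa) / Reagent: Phospho 17-mer peptide substrate / Buffer or medium: Acidic Tris acetate buffer with magnesium and detergent / Signal: absorbance at 630 nm / Doses: one concentration, 20 µM, with 1.0% DMSO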
DNMT1 block – human DNMT1 methyltransferase inhibitors, primary screen, biochemical, molecular beacon, fluorescence, HinP1I cleavage, uHTS; DNA (cytosine-5)-methyltransferase 1 (Homo sapiens), P26358; inhibition (reported as % activation of signal), % at 10 µM; hit rate 0.83% among 360,000; AID 588458, 2011; in the data active = inhibition above about 50%
DNMT1 interf DR – spectral interference with molecular beacon fluorescence, dose response, artefact control for DNMT1 inhibitor project, biochemical, fluorescent molecular beacon; shares compounds with DNMT1 block; spectral interference counter-screen; IC50, µM; 200 tested, under 10 active; AID 602382, 2012; call rule not given here
DNMT1 inh conf – DNMT1 methyltransferase inhibitor retest, confirmation, biochemical, molecular beacon, fluorescence, single concentration. shares compounds with DNMT1 block. DNMT1 molecular beacon HinP1I cleavage. inhibition, % at 10 µM. hit rate 8% among 2,300. AID 602385, 2012;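 active = average inhibition of at least 30% in the single-concentration confirmation test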
Beacon interf – shows spectral interference in the DNMT1 beacon assay | activation (fluorescence interference), % at 10 µM | shares compounds with DNMT1 block | DNMT1 molecular beacon spectral interference counterscreen, fluorescence 485/520 | hit rate 1% among 2,300;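 active = activation of at least 30% at 10 µM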;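 also: DNMT1 catalytic domain with a HinP1I cleavage step and a FAM/dabcyl DNA beacon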
An asterisk follows results filed as active; . = not tested or not shown. Hits are enriched below; roughly 1.7% of the tested compounds scored in any of these assays.

SMILES	SUMO1-SIM PPI	STEP inh	LMPTP block	Scp1 inh	DNMT1 block	DNMT1 inh conf	Beacon interf	others
O=C(CCN1C(=O)/C(=C/C=C/c2ccccc2)SC1=S)Nc1cccnc1	-8	0	4	-6	62*	0	0
Cc1ccc(F)c(S(=O)(=O)NC(=O)C2(C)CCN2C(=O)Cc2cc(F)ccc2F)c1 (stereo not drawn)	-1	-2	-3	.	-3	.	.
CCSc1nnc(NC(=O)C2Cc3ccccc3CN2C(=O)c2ccco2)s1 (stereo not drawn)	20	1	3	-2	53*	4	0
O=C(CCCN1C(=O)/C(=C/c2ccco2)SC1=S)Nc1cccc(C(=O)O)c1	50*	18	6	51*	86*	1	-4
COCCn1c(C)c(C)c(S(=O)(=O)c2ccccc2)c1N	-1	2	-1	-19	-8	.	.
CCOc1ccc(/C=c2\sc3nc(-c4ccco4)nn3c2=O)cc1OCC	12	1	0	42	65*	4	-1
CCc1ccc(N(CC(=O)NC(C)(C)C)C(=O)CCC(=O)Nc2ccccn2)cc1	-3	1	-1	-9	60*	1	-1
CCCCC(CC)C1OCC(C[N+]2(C)CCOCC2)O1 (stereo not drawn)	0	0	-1	31	3	.	.
Cc1ccc(OCC(=O)NCCCNC(=O)c2ccc(C)nc2)cc1	-1	1	0	-2	0	.	.
O=C(CSc1nc2c(cnn2-c2ccccc2)c(=O)[nH]1)c1ccc(Cl)cc1	5	1	-1	-4	86*	31*	4	DNMT1 interf DR=>99
Cc1ccccc1-c1ccc(=O)n(CC(=O)Nc2ccc(-n3cnnn3)cc2)n1	-2	1	0	6	90*	1	2
COc1cc2c(cc1NC(=O)CSc1cccc[n+]1[O-])oc1ccccc12	0	0	-1	-7	72*	2	0
COC(=O)c1ccc(NC(=O)CCN2CCOCC2)cc1	-4	1	-1	-1	92*	2	3
CC(C)C[C@H]1CNC(=O)C(=O)N1C[C@H](Cc1ccc(O)cc1)NC(=O)CC12CC3CC(CC(C3)C1)C2	3	.	-1	.	.	.	.
CNS(=O)(=O)c1ccc(NC(=O)c2cnn3c(C(F)F)cc(-c4ccccc4)nc23)cc1	-5	1	1	-1	53*	1	-5
CCCCn1c(NS(=O)(=O)c2ccc(C)cc2)c(S(=O)(=O)c2ccccc2)c2nc3ccccc3nc21	50*	3	25	-17	55*	2	-6
CCOC(=O)/C=c1\s/c(=C\c2c(OC)ccc3ccccc23)c(=O)n1CC(=O)NCC1CCCO1 (stereo not drawn)	-7	0	2	-4	-6	.	.
O=C(O)c1cccc(N2C(=O)c3cc([N+](=O)[O-])cc4cc([N+](=O)[O-])cc(c34)C2=O)c1	29	32	6	69*	85*	18	-1
NNC(=O)/C(=C/c1cccs1)NC(=O)c1ccccc1Cl	-7	-8	-2	-6	0	.	.
C#Cc1cccc(NC(=O)c2ccc(Cl)cc2Cl)c1	-4	0	1	-14	-5	.	.
CN(CC(=O)Nc1ccc(N2CCOCC2)cc1)C(=O)CCc1cc(C(C)(C)C)c(O)c(C(C)(C)C)c1	1	2	5	-6	11	.	.
Nc1ccc(Nc2ccccc2)c(S(=O)(=O)O)c1	58*	97*	70*	83*	97*	8	-2
O=c1[nH]c(=O)c2nc3c4ccccc4c4ccccc4c3nc2[nH]1	84*	0	13	26	79*	4	-1
Cc1cc(C(=O)N/N=C/c2cc(Br)c(Br)o2)n[nH]1	-3	18	7	46	64*	-1	-1
COc1ccc(NC(=O)CSc2ccc3c4c(cccc24)C(=O)c2ccccc2-3)cc1	-10	0	3	-7	61*	5	1
SMILES	SUMO1-SIM PPI	STEP inh	LMPTP block	Scp1 inh	DNMT1 block	DNMT1 inh conf	Beacon interf	others
O=C(CN1C(=O)/C(=C/c2ccco2)SC1=S)NC1CCS(=O)(=O)C1 (stereo not drawn)	31	45*	7	58*	76*	3	-1
NS(=O)(=O)c1cc(C(=O)OCC(=O)Nc2ccc3c(c2)OCO3)ccc1Cl	2	-2	0	-10	2	.	.
COc1ccc2c(c1OC)C(=O)N1c3ccccc3N=C(c3ccc([N+](=O)[O-])cc3)CC21 (stereo not drawn)	-25	0	0	-4	62*	0	-2
COc1ccc(-c2cccc3c2C2CC3CCN2C(=O)OCc2ccccc2)cc1 (stereo not drawn)	1	0	5	-12	10	.	.
CSc1nc(NCCN(C)C)c2sc3nc(-c4ccco4)c4c(c3c2n1)CCC4	9	1	-7	-4	-12	.	.
CCN(CC)c1ccc2cc(-c3nnc(-c4ccncc4)o3)c(=O)oc2c1	-6	-190	6	-4	136*	88*	61*
COc1cc(CCNC(=O)c2cnn3ccccc23)cc(OC)c1OC	0	1	0	-13	80*	1	0
COc1ccc(C(=O)ON=C2C=C(C)C(=O)C(C)=C2)cc1	-20	0	2	-6	8	.	.
CC(=O)Nc1ccc(NC(=O)C2CCCN2C(=O)NCc2ccccc2)cc1 (stereo not drawn)	1	4	-1	-7	88*	2	3
COc1ccc2c(c1OC)C(=O)N1N=C(c3ccc(-c4ccccc4)cc3)CC21 (stereo not drawn)	-4	1	4	-8	-1	.	.
COCCN1C(=O)/C(=C2/C(=O)N(CC(=O)Nc3ccccc3Cl)c3ccccc32)SC1=S	-7	8	5	-5	-2	.	.
COc1ccc(Cl)cc1NC(=O)c1cccc([N+](=O)[O-])c1O	-8	2	0	-13	66*	1	0
Cc1ccc(NC(=O)CSc2nc3ccccc3c3nc4ccccc4n23)cc1	2	0	0	3	52*	2	-6
O=C(COc1ccccc1)OCC(=O)c1ccc(S(=O)(=O)N2CCCCC2)cc1	1	-2	0	-4	4	.	.
